ChEMBL document CHEMBL2434947, “Probing structural requirements of positive allosteric modulators of the M4 muscarinic receptor” (J Med Chem, 2013)
Activity calls are given as the source filed them. The calls are words filed in the database; no cut-off is given here.

Columns and labels:
[1] = molecular target: T1, Muscarinic acetylcholine receptor M4 (Homo sapiens) (UniProt P08173); test: Positive allosteric modulation of human muscarinic M4 receptor expressed in CHO Flp-In cells assessed as stimulation of acetylcholine-induced ERK1/2 phosphorylation incubated under green light condition by fluorescence assay relative to control; assay type: cell-based
T1 sequence (whole entry): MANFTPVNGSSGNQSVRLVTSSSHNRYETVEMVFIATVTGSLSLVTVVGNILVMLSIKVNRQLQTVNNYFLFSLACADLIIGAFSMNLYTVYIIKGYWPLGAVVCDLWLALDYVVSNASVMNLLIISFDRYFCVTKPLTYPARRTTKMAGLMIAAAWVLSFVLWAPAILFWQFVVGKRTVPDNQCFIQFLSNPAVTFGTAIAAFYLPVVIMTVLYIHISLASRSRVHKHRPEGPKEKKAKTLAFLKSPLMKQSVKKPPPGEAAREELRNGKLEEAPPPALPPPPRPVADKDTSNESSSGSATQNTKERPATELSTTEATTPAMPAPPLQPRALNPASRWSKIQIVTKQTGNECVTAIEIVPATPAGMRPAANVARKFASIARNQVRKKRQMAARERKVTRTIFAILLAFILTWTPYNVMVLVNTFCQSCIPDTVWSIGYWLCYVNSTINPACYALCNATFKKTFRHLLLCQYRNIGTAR
How it was run: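 ERK1/2 phosphorylation in intact FlpIn-CHO cells stably expressing human M4 mAChR. Modulator was titrated at a fixed EC20 concentration of ACh to give empirical EC50 and Emax (EM′). The incubation time was taken from prior time-course assays of peak phosphorylation. Mean ± SEM from at least three experiments performed in duplicate.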

[2] = molecular target: T2, Muscarinic acetylcholine receptor M4 (Homo sapiens, UniProt P08173); test: Positive allosteric modulation of human muscarinic M4 receptor expressed in CHO Flp-In cells assessed as stimulation of acetylcholine-induced ERK1/2 phosphorylation incubated under green light condition by fluorescence assay; assay type: cell-based
T2 sequence (P08173 whole entry): T1 sequence (whole entry)
How it was run: (§1)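 Intact FlpIn-CHO cells stably expressing human M4 mAChR; ERK1/2 phosphorylation read-out. A time course first set the incubation time of peak phosphorylation, and concentration-response curves were run at that time. Modulator was titrated against ACh. pKB (allosteric site affinity), τB and composite cooperativity αβ came from an operational model of allosterism. Mean ± SEM from at least three experiments in duplicate.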

[3] = molecular target: T1, Muscarinic acetylcholine receptor M4 (Homo sapiens); test: Binding affinity to human muscarinic M4 receptor expressed in CHO Flp-In cells; assay type: cell-based; how it was run: as §1
[4] = molecular target: T1, Muscarinic acetylcholine receptor M4 (Homo sapiens); test: Displacement of [3H]NMS from human muscarinic M4 receptor expressed in CHO Flp-In cells after 4 hrs by scintillation counting analysis; assay type: cell-based
[5] = molecular target: T1, Muscarinic acetylcholine receptor M4 (Homo sapiens); test: Positive allosteric modulation of human muscarinic M4 receptor expressed in CHO Flp-In cells assessed as stimulation of acetylcholine-induced ERK1/2 phosphorylation incubated under green light condition by fluorescence assay

Activity [1]	EC50 ([2]; read-out: EC50)	Emax [1]	Kb [3]	pKb [3]	Structure (SMILES)	other results
inactive	–	–	–	–	Cc1cc(C)c(C#N)c(SCC(=O)NCc2ccccc2F)n1	–
–	130 nM	85%	1690 nM	5.77	Cc1cc(C)c2c(N)c(C(=O)NCc3cc(F)ccc3F)sc2n1	–
–	110 nM	91%	1720 nM	5.76	Cc1cc(C)c2c(N)c(C(=O)NCc3cccc(F)c3F)sc2n1	Activity [4]: inactive
inactive	–	–	–	–	Cc1cc(C)c(C#N)c(SCC(=O)NCc2cc(F)ccc2F)n1	–
inactive	–	–	–	–	COc1ccc(CNC(=O)CSc2nc(C)cc(C)c2C#N)c(F)c1F	–
inactive	–	–	–	–	COc1cccc(CNC(=O)CSc2nc(C)cc(C)c2C#N)c1	–
inactive	–	–	–	–	COc1cc(CNC(=O)CSc2nc(C)cc(C)c2C#N)cc(OC)c1	–
inactive	–	–	–	–	Cc1cc(C)c(C#N)c(SCC(=O)NCc2cccc(F)c2)n1	–
–	140 nM	85%	1290 nM	5.89	Cc1cc(C)c2c(N)c(C(=O)NCc3cc(F)cc(F)c3F)sc2n1	–
–	130 nM	92%	1170 nM	5.93	Cc1cc(C)c2c(N)c(C(=O)NCc3ccccc3F)sc2n1	–
inactive	–	–	–	–	COc1ccc(CNC(=O)CSc2nc(C)cc(C)c2C#N)cc1	–
inactive	–	–	–	–	Cc1cc(C)c(C#N)c(SCC(=O)NCc2cc(F)c(F)cc2F)n1	–
inactive	–	–	–	–	COc1ccccc1CNC(=O)CSc1nc(C)cc(C)c1C#N	–

The next lines start with the molecule.

Structure (SMILES)	Activity [1]	EC50 ([2]; read-out: EC50)	Emax [1]	Kb [3]	pKb [3]	other results
COc1ccc(CNC(=O)c2sc3nc(C)cc(C)c3c2N)c(F)c1	–	350 nM	56%	1820 nM	5.74	–
COc1ccc(CNC(=O)c2sc3nc(C)cc(C)c3c2N)cc1F	–	100 nM	95%	2580 nM	5.59	Activity [4]: inactive
Cc1cc(C)c2c(N)c(C(=O)NCc3cc(F)c(F)cc3F)sc2n1	–	580 nM	83%	2320 nM	5.63	–
COc1cccc(CNC(=O)c2sc3nc(C)cc(C)c3c2N)c1	–	560 nM	92%	11400 nM	4.95	–
COc1ccc(CNC(=O)c2sc3nc(C)cc(C)c3c2N)c(F)c1F	–	240 nM	89%	1880 nM	5.73	Activity [4]: inactive
COc1cc(F)c(CNC(=O)c2sc3nc(C)cc(C)c3c2N)cc1F.Cl	–	–	inactive	–	–	EC50 [2]: Not Active; Activity [5]: inactive; KB [3]: inactive
Cc1cc(C)c2c(N)c(C(=O)NCc3ccc(F)cc3)sc2n1	–	220 nM	98%	2520 nM	5.6	Activity [4]: inactive
COc1ccc(CNC(=O)c2sc3nc(C)cc(C)c3c2N)cc1	–	–	85%	–	–	Activity [4]: inactive
COc1cc(CNC(=O)c2sc3nc(C)cc(C)c3c2N)cc(OC)c1.Cl	–	–	inactive	–	–	EC50 [2]: Not Active; Activity [5]: inactive; KB [3]: inactive
COc1cc(CNC(=O)c2sc3nc(C)cc(C)c3c2N)cc(OC)c1OC.Cl	–	–	inactive	–	–	EC50 [2]: Not Active; Activity [5]: inactive; KB [3]: inactive
COc1ccccc1CNC(=O)c1sc2nc(C)cc(C)c2c1N.Cl	–	–	inactive	–	–	EC50 [2]: Not Active; Activity [5]: inactive; KB [3]: inactive
COc1ccc(CNC(=O)c2sc3nc(C)cc(C)c3c2N)cc1OC.Cl	–	–	inactive	–	–	EC50 [2]: Not Active; Activity [5]: inactive; KB [3]: inactive
Cc1cc(C)c2c(N)c(C(=O)NCc3cccc(F)c3)sc2n1	–	310 nM	98%	6240 nM	5.21	Activity [4]: inactive
